Screening results deposited in PubChem by several laboratories.
Myeloid diff 2 = induction of myeloid progenitor differentiation, primary screen, cell-based, flow cytometry, MLPCN library. actives 1% (n = 360,000). calls only at 10 µM. AID 624256, 2012. ER-HoxA9 myeloid progenitors, lysozyme-GFP differentiation;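 active = normalized GFP-positive differentiation at or above the plate's own cutoff, the solvent-only control mean plus 3 SD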;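 note: cells exposed to compound for four days before flow analysis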
HCV core dimer = inhibitors of HCV core protein dimerization, primary screen, biochemical, TR-FRET, high-throughput | inhibition, % at 5 µM | actives 0.33% (n = 300,000) | TR-FRET GST/Flag-core106 dimerization, 1536-well | AID 1899, 2009;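 active = inhibition above the mean of all tested compounds plus 3 SD, set per screening campaign, cut at about 45% in these data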
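test system = GST/Flag-tagged HCV core106 proteins | probe or stimulus = Eu donor and XL665 acceptor anti-tag antibodies | times = compound-protein-antibody incubation 4 h at 22.5 °C | signal = TR-FRET, excitation 340 nm, emission 617 and 671 nm | measure = percent inhibition of core106 dimerization signal | controls = wells lacking GST-core106 and wells with excess unlabelled core106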
PP1 inh = PP1-alpha phosphatase inhibitors, primary screen, counter-screen for PP5 inhibitor project, biochemical, fluorescence, OMFP substrate, single point | purified PP1alpha | actives 0.9% (n = 320,000) | AID 2235, 2010 | inhibition, % at 6.7 µM;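 active = inhibition above the mean inhibition of all tested compounds plus 3 SD, computed separately for each screening campaign, cut at about 15% in these data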
PP5 inh = PP5 phosphatase inhibitors, primary screen, biochemical, fluorescence. Serine/threonine-protein phosphatase 5 (Homo sapiens), P53041. purified PP5c, OMFP substrate fluorescence. inhibition, % at 6.7 µM. actives 0.18% (n = 320,000). AID 1987, 2009;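 active = inhibition above the campaign's mean inhibition across all tested compounds plus 3 SD, cut at about 9.5% in these data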
Target sequence (P53041 whole entry, looked up): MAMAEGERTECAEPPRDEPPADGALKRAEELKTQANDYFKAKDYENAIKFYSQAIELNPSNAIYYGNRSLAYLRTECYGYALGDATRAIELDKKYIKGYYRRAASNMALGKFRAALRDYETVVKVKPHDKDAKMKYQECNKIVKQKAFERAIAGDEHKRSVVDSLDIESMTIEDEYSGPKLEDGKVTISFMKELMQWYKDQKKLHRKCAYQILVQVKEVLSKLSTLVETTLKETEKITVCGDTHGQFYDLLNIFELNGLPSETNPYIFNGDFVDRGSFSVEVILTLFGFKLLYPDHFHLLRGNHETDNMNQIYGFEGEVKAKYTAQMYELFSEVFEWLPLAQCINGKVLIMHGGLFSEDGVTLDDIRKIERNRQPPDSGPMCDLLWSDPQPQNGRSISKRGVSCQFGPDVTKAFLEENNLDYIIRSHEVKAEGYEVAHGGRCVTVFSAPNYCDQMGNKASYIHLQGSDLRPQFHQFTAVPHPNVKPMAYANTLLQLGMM
Fh CTSL1 inh = Fasciola hepatica cathepsin L1 inhibitors, primary screen, counter-screen for PFM18AAP inhibitor project, biochemical, QFRET, fluorogenic peptide substrate; recombinant F. hepatica cathepsin L1, Z-Leu-Arg-MCA fluorescence; inhibition, % at 5.96 µM; actives 0.49% (n = 300,000); AID 1906, 2009;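 active = inhibition above the mean of all tested compounds plus 3 SD, set per screening campaign, cut at about 17% in these data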
NadD block = inhibitors of S. aureus NadD, primary screen, biochemical, colorimetric, uHTS; Nicotinate-nucleotide adenylyltransferase NadD (Staphylococcus aureus N315); purified NadD enzyme, colorimetric absorbance read-out; inhibition, % at 20 µM; actives 0.78% (n = 360,000); AID 602399, 2012; in the data active = inhibition above about 26%
Each line names hits and unclear results; the compound was inactive in the other large screens. In the library only some 3.1% were active in any assay of this set; here they are far more common.

Cc1cc(OCC(O)CN2CCc3ccccc3C2)ccc1Cl (centres undefined)	none
COc1ccc(/C=C2\C(=O)NC(=S)N2C(=O)c2ccc(F)cc2)cc1	none
Nc1ccc(OCCCc2c(N)nc(N)nc2N)cc1	NadD block 44
COc1ccccc1Nc1nc(NCc2ccco2)c2ccccc2n1	none
CCOC(=O)c1c(NS(=O)(=O)Cc2ccccc2)sc2c1CCCC2	none
Cc1ccc(NC(=O)c2cc(-c3ccco3)on2)cc1C	Fh CTSL1 inh 21
O=[N+]([O-])c1ccc(CSc2nnc(Cc3ccccc3)n2-c2ccc(F)cc2)cc1	Myeloid diff 2 active
O=C(O)c1ccc(CSc2nc3ccc(NC(=O)c4ccccc4C(=O)O)cc3s2)cc1	none
O=c1c2c(nc3cc(-c4ccccc4Cl)[nH]n13)CCS2	PP1 inh 17
COc1cnc(-c2ccccc2)nc1Oc1ccc(Cl)cc1C	Fh CTSL1 inh 19
COc1ccc(C(=O)c2c(C(F)(F)F)oc3c2C(=O)c2ccccc2C3=O)cc1OC	Fh CTSL1 inh 30.6 (no result: Myeloid diff 2)
NC(=O)c1sc2nc(-c3ccccc3)ccc2c1N	Myeloid diff 2 active
O=C(C1COc2ccccc2O1)N1CCN(Cc2ccc(Br)cc2F)CC1 (centres undefined)	none
CC1(C)Cc2nc3sc4c(SCC(=O)NCc5ccccc5)ncnc4c3cc2CO1	Myeloid diff 2 active
Cc1cc(C(=O)N2CCC2(C)C(=O)Nc2ccc3[nH]ncc3c2)nn1C (centres undefined)	none (no result: HCV core dimer, PP1 inh, PP5 inh, Fh CTSL1 inh)
CN(C)c1ccc(NC(=O)CSc2nc(C3CC3)nc3ccccc23)cc1	none
O=C(CSc1nc2ccsc2c(=O)n1CC1CCC(C(=O)O)CC1)c1ccc(F)cc1 (centres undefined)	none
CS(=O)(=O)c1cccc(C(=O)Nc2ccc3c(c2)OCCCO3)c1	none
O=C(O)CC1(CC(=O)Nc2ccc(C(F)(F)F)cc2)CCCC1	none (no result: Myeloid diff 2)
Cc1ccc(C(=O)N[C@H](C(=O)N2CCN(c3ccccc3F)CC2)C(C)C)cc1	none
COc1ccc(N(Cc2cc3cccc(C)c3[nH]c2=O)S(=O)(=O)c2ccc(OC)cc2)cc1	Myeloid diff 2 active
Cc1cc(C(C#N)c2ccc(Cl)cc2)c(Cl)cc1NC(=O)c1cc(I)cc(I)c1O (centres undefined)	NadD block 51.5
O=C(CCNC(=O)c1ccco1)NNC(=O)c1ccc(Br)cc1	Myeloid diff 2 active (no result: HCV core dimer, PP1 inh, PP5 inh, Fh CTSL1 inh)
COC(=O)C1=C(C)N(c2ccc(OC)c(OC)c2)C(=O)C1	Fh CTSL1 inh 20
Nc1ccc(N2CCCCCC2)cc1	none (no result: Myeloid diff 2, NadD block)
O=C(CCc1ccc(O)cc1)NNC(=S)NCCc1ccccc1	none
O=C1c2ccccc2C(=O)c2[nH]c(=O)[nH]c21	Myeloid diff 2 inconclusive, Fh CTSL1 inh 31
CC12CCC(=O)N1C(C(=O)Nc1nnc(SCc3ccc(F)cc3)s1)CS2 (centres undefined)	none
O=C(O)CSc1nc2sc3c(c2c(=O)n1-c1ccccc1)CCC3	none
Cc1nc2ccccc2c(=O)n1/N=C/c1ccccc1O	none
Cc1ccc(C)c(NC(=O)CN(C)C(=O)C2CCN(C(=O)Nc3ccccc3)CC2)c1	Fh CTSL1 inh 17
CCOc1cc(/C=C/C(=O)c2ccc3c(c2)OCCO3)ccc1OCC(=O)N(C)C	Myeloid diff 2 active
N#Cc1c(-c2cccs2)cc(-c2ccccn2)nc1N	PP1 inh 16
C#CCN1C=CC(=O)[C@@H](OC(=O)NCCC)[C@H]1c1ccccc1Br	none (no result: HCV core dimer, PP1 inh, PP5 inh, Fh CTSL1 inh)
COc1cc2oc(=O)ccc2cc1[C@H](O)[C@@H](O)C(C)(C)O	none (no result: HCV core dimer, Fh CTSL1 inh)
